Converted amounts (≈) assume the structure as drawn.
Assays:
[1] = tested on: Aspergillus fumigatus ATCC 90906; experiment: Antimicrobial assay; format: cell-based; details: for IC50: Aspergillus fumigatus, ATCC90906, read-out: A. fumigatus IC50; for A. fumigatus IC50: first value of IC50/MIC
[2] = tested on: Candida albicans ATCC 90028; experiment: Antimicrobial assay; format: cell-based; details: for IC50: Candida albicans, ATCC90028, read-out: C. albicans IC50; for C. albicans IC50: first value of IC50/MIC
[3] = tested on: Leishmania donovani promastigotes; experiment: Antileishmanial assay; format: cell-based; details: 72 h; for IC50 / IC90: Leishmania donovani; for IC50: read-out: L. donovani IC50; for IC90: read-out: L. donovani IC90; for L. donovani IC50 / L. donovani IC90: promastigotes
[4] = tested on: Cryptococcus neoformans ATCC 90113; experiment: Antimicrobial assay; format: cell-based; details: for MIC / IC50: Cryptococcus neoformans; for MIC: ATCC90113, read-out: C. neoformans MIC; for IC50: ATCC90113, read-out: C. neoformans IC50; for C. neoformans MIC: second value of IC50/MIC; for C. neoformans IC50: first value of IC50/MIC
Plasmodium falciparum = experiment: Antimalarial/parasite LDH assay, strains not distinguished in text; format: cell-based; details: for IC50: Plasmodium falciparum, read-out: antiplasmodial IC50; for antimalarial activity against Plasmodium falciparum: result in words
How it was run: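 Colorimetric assay of parasite lactate dehydrogenase (pLDH) activity in P. falciparum cultures, run in 96-well format on two strains: Sierra Leone D6 (chloroquine-sensitive) and Indochina W2 (chloroquine-resistant). DMSO served as vehicle control, with artemisinin and chloroquine as drug controls.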

[5] = tested on: P. falciparum W2 (chloroquine-resistant, Indochina); experiment: Antimalarial/parasite LDH assay, W2 clone; format: cell-based, Plasmodium falciparum; details: for IC50: Plasmodium falciparum, W2, read-out: P. falciparum W2 IC50
[6] = tested on: P. falciparum D6 (chloroquine-sensitive, Sierra Leone); experiment: Antimalarial/parasite LDH assay, D6 clone; format: cell-based, Plasmodium falciparum; details: for IC50: Plasmodium falciparum, D6, read-out: P. falciparum D6 IC50
[7] = tested on: Mycobacterium intracellulare ATCC 23068; experiment: Antimicrobial assay; format: cell-based; details: for IC50: ATCC23068, read-out: M. intracellulare IC50; for M. intracellulare MIC: second value of IC50/MIC; for M. intracellulare IC50: first value of IC50/MIC
How it was run: (§1)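 Modified CLSI broth susceptibility method. Ciprofloxacin drug control in each assay. […] MIC is the lowest test concentration allowing no detectable growth.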

[8] = tested on: methicillin-resistant S. aureus ATCC 43300 (MRS); experiment: Antimicrobial assay; format: cell-based, Staphylococcus aureus; details: for IC50 / MIC: Staphylococcus aureus; for IC50: ATCC43300, read-out: MRS IC50; for MIC: ATCC43300, read-out: MRS MIC; for MRS MIC / MRS IC50: methicillin-resistant S. aureus; for MRS MIC: second value of IC50/MIC; for MRS IC50: first value of IC50/MIC
How it was run: as §1

[9] = tested on: Pseudomonas aeruginosa ATCC 27853; experiment: Antimicrobial assay; format: cell-based; details: for IC50: ATCC27853, read-out: P. aureginosa IC50; for P. aureginosa IC50: first value of IC50/MIC
How it was run: as §1

[10] = tested on: Staphylococcus aureus ATCC 29213; experiment: Antimicrobial assay; format: cell-based; details: for IC50 / MIC: Staphylococcus aureus; for IC50: ATCC29213, read-out: S. aureus IC50; for MIC: ATCC29213, read-out: S. aureus MIC; for S. aureus MIC: second value of IC50/MIC; for S. aureus IC50: first value of IC50/MIC
How it was run: as §1

[11] = tested on: Escherichia coli ATCC 35218; experiment: Antimicrobial assay; format: cell-based; details: for IC50: ATCC35218, read-out: E. coli IC50; for E. coli IC50: first value of IC50/MIC
How it was run: as §1

Candida krusei ATCC 6258 = experiment: Antimicrobial assay; format: cell-based; details: for C. krusei MIC: second value of IC50/MIC; for C. krusei IC50: first value of IC50/MIC
[12] = tested on: Candida glabrata ATCC 90030; experiment: Antimicrobial assay; format: cell-based; details: for C. glabrata IC50: first value of IC50/MIC

C[C@@H]1[C@H](O)[C@@H](C)/C=C/C=C/C=C/C=C/C=C/C=C/C=C/[C@H](O[C@@H]2O[C@H](C)[C@@H](O)[C@H](N)[C@@H]2O)C[C@@H]2O[C@](O)(C[C@@H](O)C[C@@H](O)[C@H](O)CC[C@@H](O)C[C@@H](O)CC(=O)O[C@H]1C)C[C@H](O)[C@H]2C(=O)O [Amphotericin B, reference compound]
IC50 [1]: 1.29 µg/mL (≈ 1.4 µM) | IC50 [2]: 0.43 µg/mL (≈ 0.465 µM) | IC50 [3]: 0.13 µg/mL (≈ 0.141 µM) | IC90 [3]: 0.3 µg/mL (≈ 0.325 µM) | MIC [4]: 1.25 µg/mL (≈ 1.35 µM)

C[C@@H]1CC[C@H]2[C@@H](C)C(=O)O[C@@H]3O[C@@]4(C)CC[C@@H]1[C@]32OO4 [Artemisinin, reference compound]
IC50 (Plasmodium falciparum): < 0.026 µg/mL | IC50 [5]: < 0.026 µg/mL | IC50 [6]: < 0.026 µg/mL

CCN(CC)CCCC(C)Nc1ccnc2cc(Cl)ccc12 (stereo not shown) [Chloroquine, reference compound]
IC50 [5]: 0.14 µg/mL (≈ 0.438 µM) | IC50 [6]: < 0.026 µg/mL

O=C(O)c1cn(C2CC2)c2cc(N3CCNCC3)c(F)cc2c1=O [Ciprofloxacin, reference compound]
IC50 ([7]; Mycobacterium intracellulare): 0.3 µg/mL (≈ 0.905 µM) | MIC ([7]; Mycobacterium intracellulare, ATCC23068, read-out: M. intracellulare MIC): 1 µg/mL (≈ 3.02 µM) | IC50 [8]: 0.08 µg/mL (≈ 0.241 µM) | MIC [8]: 0.25 µg/mL (≈ 0.754 µM) | IC50 ([9]; Pseudomonas aeruginosa): 0.06 µg/mL (≈ 0.181 µM) | MIC ([9]; Pseudomonas aeruginosa, ATCC27853, read-out: P. aureginosa MIC): 0.25 µg/mL (≈ 0.754 µM) | IC50 [10]: 0.1 µg/mL (≈ 0.302 µM) | MIC [10]: 0.25 µg/mL (≈ 0.754 µM) | IC50 ([11]; Escherichia coli): 0.004 µg/mL (≈ 0.0121 µM) | MIC ([11]; Escherichia coli, ATCC35218, read-out: E. coli MIC): 0.008 µg/mL (≈ 0.0241 µM)

CC(C)C1=C(O)C(=O)C2=C(CC[C@H]3C(C)(C)CCC[C@]23C)C1=O [Compound 2, royleanone]
IC50 [5]: > 4.76 µg/mL | IC50 ([7]; Mycobacterium intracellulare): > 20 µg/mL | IC50 [1]: > 20 µg/mL | IC50 [6]: > 4.76 µg/mL | IC50 [2]: > 20 µg/mL | IC50 [8]: > 20 µg/mL | IC50 ([9]; Pseudomonas aeruginosa): > 20 µg/mL | IC50 [4]: > 20 µg/mL | IC50 [10]: > 20 µg/mL | IC50 ([11]; Escherichia coli): > 20 µg/mL

CC(C)C1=CC2=CC(=O)[C@H]3C(C)(C)CCC[C@]3(C)C2=C(O)C1=O [Compound 3, taxodione]
IC50 (Plasmodium falciparum): 1.2 to 4.8 µg/mL (≈ 3.82 to 15.3 µM) | antimalarial activity against Plasmodium falciparum (Plasmodium falciparum): weak antimalarial activity | IC50 [5]: 1.2 µg/mL (≈ 3.82 µM) | IC50 ([7]; Mycobacterium intracellulare): 11.9 µg/mL (≈ 37.8 µM) | M. intracellulare MIC [7]: − | IC50 [1]: 8.9 µg/mL (≈ 28.3 µM) | A. fumigatus MIC ([1]; second value of IC50/MIC): − | IC50 [6]: 1.2 µg/mL (≈ 3.82 µM) | IC50 [2]: 12.5 µg/mL (≈ 39.8 µM) | C. albicans MIC ([2]; second value of IC50/MIC): − | IC50 [8]: 1.47 µg/mL (≈ 4.68 µM) | MIC [8]: 2.5 µg/mL (≈ 7.95 µM) | MRS MIC [8]: 2.5 µg/mL | IC50 ([9]; Pseudomonas aeruginosa): > 20 µg/mL | IC50 [3]: 0.08 µg/mL (≈ 0.254 µM) | IC90 [3]: 0.21 µg/mL (≈ 0.668 µM) | IC50 [4]: 0.58 µg/mL (≈ 1.84 µM) | MIC [4]: 1.25 µg/mL (≈ 3.98 µM) | C. neoformans MIC [4]: 1.25 µg/mL | C. krusei MIC (Candida krusei ATCC 6258): − | IC50 [10]: 1.35 µg/mL (≈ 4.29 µM) | MIC [10]: 5 µg/mL (≈ 15.9 µM) | S. aureus MIC [10]: 2.5 to 5 µg/mL | IC50 ([11]; Escherichia coli): > 20 µg/mL

CC(C)c1cc2c(cc1O)[C@@]1(C)CCCC(C)(C)[C@@H]1CC2 [Compound 6, ferruginol]
IC50 [5]: > 4.76 µg/mL | IC50 ([7]; Mycobacterium intracellulare): 14.5 µg/mL (≈ 50.6 µM) | M. intracellulare MIC [7]: − | IC50 [1]: > 20 µg/mL | IC50 [6]: > 4.76 µg/mL | IC50 [2]: > 20 µg/mL | IC50 [8]: 0.96 µg/mL (≈ 3.35 µM) | MIC [8]: 2.5 µg/mL (≈ 8.73 µM) | MRS MIC [8]: 2.5 µg/mL | IC50 ([9]; Pseudomonas aeruginosa): > 20 µg/mL | IC50 [3]: 4 µg/mL (≈ 14 µM) | IC90 [3]: 13 µg/mL (≈ 45.4 µM) | IC50 [4]: > 20 µg/mL | IC50 [10]: 1.33 µg/mL (≈ 4.64 µM) | MIC [10]: 2.5 µg/mL (≈ 8.73 µM) | S. aureus MIC [10]: 2.5 to 5 µg/mL | IC50 ([11]; Escherichia coli): > 20 µg/mL

CC(CO)c1cc2c(c(O)c1O)[C@@]1(C)CCCC(C)(C)C1=C(O)C2=O (stereo partly shown) [Compound 8, 6,11,12,16-tetrahydroxy-5,8,11,13-abietatetra-en-7-one]
P. falciparum W2 IC50 ([5]; chloroquine-resistant clone W2): 4.8 µg/mL | C. glabrata IC50 [12]: 14.9 µg/mL | C. glabrata MIC ([12]; second value of IC50/MIC): 20 µg/mL | M. intracellulare IC50 [7]: −/− (=Not Active) | A. fumigatus IC50 [1]: −/− (- =Not Active) | P. falciparum D6 IC50 ([6]; chloroquine-sensitive clone D6): 3.0 µg/mL | C. albicans IC50 [2]: −/− (- =Not Active) | MRS IC50 [8]: 8.44 µg/mL | MRS MIC [8]: 20 µg/mL | P. aureginosa IC50 [9]: −/− (=Not Active) | L. donovani IC50 [3]: 12 µg/mL | L. donovani IC90 [3]: 22 µg/mL | C. neoformans IC50 [4]: 5.9 µg/mL | C. neoformans MIC [4]: 20 µg/mL | C. krusei IC50 (Candida krusei ATCC 6258): 14.5 µg/mL | C. krusei MIC (Candida krusei ATCC 6258): 20 µg/mL | S. aureus IC50 [10]: 6.8 µg/mL | S. aureus MIC [10]: 20 µg/mL | E. coli IC50 [11]: −/− (=Not Active)

CC1=C(C)C2=CC(=O)c3c(O)c4c(c(O)c3[C@@]2(C)CC1)O[C@@H](C)C4 [Compound 9, uncinatone]
antimalarial activity against Plasmodium falciparum (Plasmodium falciparum): inactive | C. glabrata IC50 [12]: −/− (- =Not Active) | M. intracellulare IC50 [7]: −/− (=Not Active) | A. fumigatus IC50 [1]: −/− (- =Not Active) | C. albicans IC50 [2]: −/− (- =Not Active) | MRS IC50 [8]: −/− (=Not Active) | P. aureginosa IC50 [9]: −/− (=Not Active) | L. donovani IC50 [3]: 0.2 µg/mL | L. donovani IC90 [3]: 0.9 µg/mL | C. neoformans IC50 [4]: −/− (- =Not Active) | C. krusei IC50 (Candida krusei ATCC 6258): −/− (- =Not Active) | S. aureus IC50 [10]: −/− (=Not Active) | E. coli IC50 [11]: −/− (=Not Active)

CC(C)c1cc2c(c(O)c1OC1OCC(O)C(O)C1O)C1(C)CCCC(C)(C)C1CC2 (stereo not drawn) [Compound 10, 11-hydroxy-8,11,13-abietatriene-12-O-β-xylopyranoside]
C. glabrata IC50 [12]: −/− (- =Not Active) | M. intracellulare IC50 [7]: −/− (=Not Active) | A. fumigatus IC50 [1]: −/− (- =Not Active) | C. albicans IC50 [2]: −/− (- =Not Active) | MRS IC50 [8]: −/− (=Not Active) | P. aureginosa IC50 [9]: −/− (=Not Active) | C. neoformans IC50 [4]: −/− (- =Not Active) | C. krusei IC50 (Candida krusei ATCC 6258): −/− (- =Not Active) | S. aureus IC50 [10]: −/− (=Not Active) | E. coli IC50 [11]: −/− (=Not Active)

N=C(N)c1ccc(OCCCCCOc2ccc(C(=N)N)cc2)cc1 [Pentamidine, reference compound]
IC50 [3]: 1.4 µg/mL (≈ 4.11 µM) | IC90 [3]: 6 µg/mL (≈ 17.6 µM)

Source: article PMC3697071 (Natural product communications, 2010)
